Test results from ChEMBL document CHEMBL4396957, “Potent bicyclic inhibitors of malarial cGMP-dependent protein kinase: approaches to combining improvements in cell potency, selectivity and structural novelty” (Bioorg Med Chem Lett, 2019).
Active and inactive are the calls of the source. The calls are words filed in the database; no cut-off is given here.

What was measured:
HepG2 = assay: Cytotoxicity against human HepG2 cells assessed as reduction cell viability incubated for 48 hrs by CellTiter-Glo luminescent cell viability assay; assay type: cell-based; conditions: hepg2, 48 h
Summary of the method: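 HepG2 human liver-derived cells exposed to compound for 48 h in an in vitro viability assay. […]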

[1] = target: Receptor-interacting serine/threonine-protein kinase 2 (Homo sapiens) (UniProt O43353); assay: Inhibition of human RIPK2 at 1 uM relative to control
Sequence of Receptor-interacting serine/threonine-protein kinase 2 (Homo sapiens) (O43353 whole entry): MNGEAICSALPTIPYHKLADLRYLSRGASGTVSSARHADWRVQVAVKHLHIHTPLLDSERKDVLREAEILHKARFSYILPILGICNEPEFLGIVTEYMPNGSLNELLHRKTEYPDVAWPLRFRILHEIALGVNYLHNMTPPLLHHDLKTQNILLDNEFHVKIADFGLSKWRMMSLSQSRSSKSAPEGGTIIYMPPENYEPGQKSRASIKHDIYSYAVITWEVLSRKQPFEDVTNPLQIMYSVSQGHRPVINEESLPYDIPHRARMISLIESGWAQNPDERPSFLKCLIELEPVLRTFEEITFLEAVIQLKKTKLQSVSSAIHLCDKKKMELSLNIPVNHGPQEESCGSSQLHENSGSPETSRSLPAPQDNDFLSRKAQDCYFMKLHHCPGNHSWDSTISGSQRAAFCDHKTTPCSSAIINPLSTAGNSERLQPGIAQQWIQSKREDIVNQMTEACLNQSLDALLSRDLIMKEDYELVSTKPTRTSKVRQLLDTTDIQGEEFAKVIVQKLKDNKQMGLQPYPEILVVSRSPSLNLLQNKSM

[2] = target: Maternal embryonic leucine zipper kinase (Homo sapiens) (UniProt Q14680); assay: Inhibition of human MELK at 1 uM relative to control
Sequence of Maternal embryonic leucine zipper kinase (Homo sapiens) (Q14680 whole entry, looked up): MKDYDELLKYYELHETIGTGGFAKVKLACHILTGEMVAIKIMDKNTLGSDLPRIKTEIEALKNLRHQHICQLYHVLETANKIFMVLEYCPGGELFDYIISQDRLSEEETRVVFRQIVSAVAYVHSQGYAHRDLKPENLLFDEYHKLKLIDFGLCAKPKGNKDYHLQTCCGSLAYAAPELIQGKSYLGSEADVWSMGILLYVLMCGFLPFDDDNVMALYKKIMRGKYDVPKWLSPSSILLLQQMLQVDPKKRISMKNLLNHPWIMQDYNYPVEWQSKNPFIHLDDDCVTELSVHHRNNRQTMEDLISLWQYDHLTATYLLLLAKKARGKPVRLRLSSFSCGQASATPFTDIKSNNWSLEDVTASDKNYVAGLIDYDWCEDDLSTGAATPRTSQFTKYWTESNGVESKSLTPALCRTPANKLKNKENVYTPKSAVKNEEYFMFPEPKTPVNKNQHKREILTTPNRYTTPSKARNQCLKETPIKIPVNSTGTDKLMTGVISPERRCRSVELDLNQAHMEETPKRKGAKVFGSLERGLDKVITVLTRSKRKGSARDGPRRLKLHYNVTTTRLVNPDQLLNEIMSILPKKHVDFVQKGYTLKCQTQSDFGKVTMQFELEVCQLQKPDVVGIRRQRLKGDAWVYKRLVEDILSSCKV

[3] = target: T1, cGMP-dependent protein kinase 1 (Homo sapiens) (UniProt Q13976); assay: Inhibition of recombinant human N-terminal His6-tagged full length PKG1beta expressed in baculovirus infected Sf21 insect cells upto 1 uM relative to control
T1 sequence (whole entry): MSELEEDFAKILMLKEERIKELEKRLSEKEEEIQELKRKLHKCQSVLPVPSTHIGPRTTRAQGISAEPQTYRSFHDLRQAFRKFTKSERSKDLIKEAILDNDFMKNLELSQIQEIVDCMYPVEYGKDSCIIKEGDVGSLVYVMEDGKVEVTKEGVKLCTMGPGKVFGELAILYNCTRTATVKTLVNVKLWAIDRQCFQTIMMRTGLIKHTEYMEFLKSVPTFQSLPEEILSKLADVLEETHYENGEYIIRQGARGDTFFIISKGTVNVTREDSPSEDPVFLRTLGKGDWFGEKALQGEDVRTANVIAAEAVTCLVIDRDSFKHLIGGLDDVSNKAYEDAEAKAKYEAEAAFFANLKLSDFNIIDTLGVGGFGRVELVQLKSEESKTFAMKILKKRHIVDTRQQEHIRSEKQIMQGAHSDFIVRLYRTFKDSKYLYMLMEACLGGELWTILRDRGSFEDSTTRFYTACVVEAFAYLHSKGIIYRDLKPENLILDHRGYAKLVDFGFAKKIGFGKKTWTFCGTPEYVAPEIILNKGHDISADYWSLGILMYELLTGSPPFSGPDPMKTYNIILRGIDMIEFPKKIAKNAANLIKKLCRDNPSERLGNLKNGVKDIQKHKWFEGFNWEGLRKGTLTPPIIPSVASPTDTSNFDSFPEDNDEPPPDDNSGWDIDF

[4] = target: T1, cGMP-dependent protein kinase 1 (Homo sapiens); assay: Inhibition of recombinant human N-terminal His6-tagged full length PKG1alpha expressed in baculovirus infected Sf21 insect cells upto 1 uM relative to control

inhibition [1] [%]	inhibition [2] [%]	Structure (SMILES)	Activity (HepG2)	inhibition [3]	inhibition [4]
		CN1CCN(c2ccc3nc(-c4ccc(F)cc4)c(-c4ccnc(N)n4)n3c2)CC1	Toxic		
50 to 90	> 90	CN(C)Cc1ccn2c(-c3ccnc(Nc4ccc(N5CCNCC5)cc4)n3)c(C3CC3)nc2c1			
50 to 90	50 to 90	CNc1nccc(-c2c(-c3ccc(F)cc3)nc3cc(NCCN(C)C)ccn23)n1		inactive	inactive
		CN1CCN(c2ccn3c(-c4ccnc(N)n4)c(-c4ccc(F)cc4)nc3c2)CC1	Non-Toxic		

Structure (SMILES)	inhibition [1] [%]	inhibition [2] [%]	Activity (HepG2)	inhibition [3]	inhibition [4]
CN(C)Cc1ccn2c(-c3ccnc(N)n3)c(-c3ccc(F)cc3)nc2c1	50 to 90	> 90		inactive	inactive
